Measured values published in paper PMC5909973 (ChemMedChem, 2017).

Key:
human FPR2 [1] = biological target: T1, human FPR2 (Homo sapiens, UniProt P25090); experiment: Ca2+ mobilization; type: cell-based; details: for Ca+2 mobilization FPR2-HL60 efficacy: normalized to 5 nM WKYMVM = 100%
T1 sequence (P25090 1-351): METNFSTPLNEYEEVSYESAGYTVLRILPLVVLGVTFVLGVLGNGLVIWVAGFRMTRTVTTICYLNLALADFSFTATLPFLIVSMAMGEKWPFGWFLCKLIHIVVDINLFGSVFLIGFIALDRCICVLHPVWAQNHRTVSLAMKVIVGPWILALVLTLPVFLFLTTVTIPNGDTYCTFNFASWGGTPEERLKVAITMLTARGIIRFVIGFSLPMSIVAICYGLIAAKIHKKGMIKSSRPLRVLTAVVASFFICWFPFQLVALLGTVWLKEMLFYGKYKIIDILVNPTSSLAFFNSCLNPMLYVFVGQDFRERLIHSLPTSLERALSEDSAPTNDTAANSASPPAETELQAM
Outline: (§1)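 FPR1- or FPR2-stably transfected HL-60 cells were kept in RPMI 1640 with 10% FCS and G418. Cells were loaded with Fluo-4 AM (1.25 µg/mL final) for 30 min at 37 °C in the dark, then put in HBSS with Ca²⁺/Mg²⁺ at 2×10⁵ cells/well. After test compound addition, fluorescence (ex 485/em 538 nm) was read every 5 s for 240 s at room temperature. Peak change over baseline was normalized to 5 nM fMLF (FPR1) or 5 nM WKYMVM (FPR2). Runs were in triplicate, with EC50 from nonlinear regression of 5–6 points.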

human FPR1 [2] = biological target: T2, human FPR1 (Homo sapiens, UniProt P21462); experiment: Ca2+ mobilization; type: cell-based; details: for Ca+2 mobilization FPR1-HL60 efficacy: normalized to 5 nM fMLF = 100%
T2 sequence (P21462 1-350): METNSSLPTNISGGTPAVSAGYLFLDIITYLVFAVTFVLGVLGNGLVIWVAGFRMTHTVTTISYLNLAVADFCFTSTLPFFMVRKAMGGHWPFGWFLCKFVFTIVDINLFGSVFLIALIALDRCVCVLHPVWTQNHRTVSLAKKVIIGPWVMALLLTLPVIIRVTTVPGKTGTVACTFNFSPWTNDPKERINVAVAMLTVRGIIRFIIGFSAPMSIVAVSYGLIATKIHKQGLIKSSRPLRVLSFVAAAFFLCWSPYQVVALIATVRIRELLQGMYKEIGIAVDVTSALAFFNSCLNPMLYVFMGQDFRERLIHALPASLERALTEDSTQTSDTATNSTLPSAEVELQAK
Outline: as §1

human FPR2 [3] = biological target: T1, human FPR2; type: cell-based; details: for Ca+2 mobilization FPR2-HL60 max. inhibition: desensitization, pretreatment, then WKYMVM 5 nM
Outline: (§2)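 Fluo-4-loaded transfected HL-60 cells in HBSS⁺ were pretreated with DMSO vehicle or graded test compound concentrations while Ca²⁺ flux was monitored. The same wells were then challenged with 5 nM fMLF (FPR1 cells) or 5 nM WKYMVM (FPR2 cells). The second Ca²⁺ response (ex 485/em 538 nm, every 5 s for 240 s, room temperature) was taken as the measure of desensitization. Each compound was run in triplicate, with dose-response curves fitted by nonlinear regression.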

human FPR1 [4] = biological target: T2, human FPR1; experiment: Desensitization: inhibition of fMLF-induced Ca2+ mobilization in FPR1-HL60 cells; type: cell-based
Outline: as §2

N9 cells = experiment: MTT cytotoxicity assay in N9 cells; type: cell-based; details: Mus musculus, N9, 24 h, read-out: MTT EC50
Outline: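 Murine N9 microglia were grown in IMDM with 5% FBS and 2 mM glutamine at 37 °C in 5% CO₂, and seeded at 20,000 cells/well. Next day, test compound was added at 5–6 concentrations (10⁻⁸–10⁻⁴ M) in triplicate, with a DMSO vehicle control. After 24 h, MTT (0.5 mg/mL) was added for 3–4 h at 37 °C. Formazan was dissolved in DMSO/EtOH 1:1 and read at 570 and 630 nm. EC50 came from a nonlinear fit of percent absorbance change against log concentration.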

[5] = tested on: mouse microglial N9 cells; experiment: ROS production in LPS-stimulated N9 cells; type: cell-based; details: for reduction in cellular ROS level (dose dependence): N9 cells stimulated with LPS, 0.1 and 1 μM; for reduction in ROS production: N9 cells, 24 h co-incubation with LPS, compound 0.1 μM, p<0.05
Outline: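 N9 microglia seeded at 25,000 cells/well; after 3–4 h, LPS 300 ng/mL added alone or with test compound (0.1 or 1 μM), then 24 h at 37 °C. H2DCF-DA (10 μM final) added for 30 min, wells washed 3× in ice-cold PBS, read in saline at ex 480/em 520 nm. Increase over basal fluorescence; mean ± standard error, ≥3 biological replicates; one-way ANOVA with paired two-tailed t-tests, p<0.05.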

[6] = ROS scavenging in cell-free non-enzymatic O2·−-generating system; details: concentrations up to 20 μM; data not shown
Outline: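 Superoxide generated non-enzymatically from phenazine methosulfate plus NADH in 0.05 M phosphate buffer, pH 7.5, with or without test compound. Detection by NBT reduction to monoformazan, followed at 560 nm and 25 °C on a plate spectrophotometer. The rate of absorbance change was taken as the read-out.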

FPR2 [7] = details: read-out: Ki value at FPR2; cited from earlier work
FPR2 [8] = details: cited from earlier work
FPR2 [9] = details: FPR2 agonist WKYMVm; cited from earlier work
ear edema = details: cited from earlier work
FPR2 [10] = details: read-out: FPR2 desensitization IC50; cited from earlier work

Ca+2 mobilization FPR2-HL60 efficacy (human FPR2 [1]) [%]	Ca+2 mobilization FPR1-HL60 efficacy (human FPR1 [2]) [%]	SMILES	Ca+2 mobilization FPR2-HL60 max. inhibition (human FPR2 [3]) [%]	EC50 (N9 cells) [nM]	reduction in cellular ROS level (dose dependence) [5]	reduction in ROS production [5]	direct ROS scavenging activity [6]	other results
140	110	O=C(Nc1ccc(Br)cc1)N[C@H](Cc1ccc(O)cc1)C(=O)NC1CCCCNC1=O (stereo partly drawn) [(2R)-46, (2R)-2-[3-(4-Bromophenyl)ureido]-3-(4-hydroxyphenyl)-N-(2-oxoazepan-3-yl)propanamide]	100	> 100000	dose-dependent reduction in cellular ROS level	statistically significant reduction in ROS production	none of the tested compounds demonstrated ROS scavenging activity	EC50 (human FPR2 [1]): 350 ± 120 nM; EC50 (human FPR1 [2]): 820 ± 370 nM; FPR2 desensitization / block of agonist-induced Ca2+ mobilization, in words (human FPR2 [3]; FPR2-HL60 cells, WKYMVM): able to induce desensitization; FPR1 desensitization / inhibition of fMLF-induced Ca2+ mobilization, in words (human FPR1 [4]; FPR1-HL60 cells, fMLF): able to induce FPR1 desensitization; Ca+2 mobilization FPR1-HL60 max. inhibition (human FPR1 [4]; desensitization, pretreatment, then fMLF 5 nM): 85%
–	–	N#Cc1ccc(C[C@@H](NC(=O)Nc2ccc(O)cc2)C(=O)NCC2(c3ccccc3)CC2)cc1 [(R)-24, (R)-3-(4-Cyanophenyl)-2-[3-(4-hydroxyphenyl)ureido]-N-[(1-phenylcyclopropyl)methyl]propanamide]	–	> 100000	–	–	–	–
90	55	COc1ccc(NC(=O)N[C@H](Cc2ccc(O)cc2)C(=O)NCC2(c3ccccc3)CC2)cc1 [(R)-25, (R)-3-(4-Hydroxyphenyl)-2-[3-(4-methoxyphenyl)ureido]-N-[(1-phenylcyclopropyl)methyl]propanamide]	75	> 100000	dose-dependent reduction in cellular ROS level	statistically significant reduction in ROS production	none of the tested compounds demonstrated ROS scavenging activity	–
–	–	CCCCOc1ccc(C(=O)NN2C(=O)c3ccccc3NC2c2ccc(O)cc2)cc1 (stereo not drawn) [Compound 6, Quin C7]	–	–	–	–	–	Ki (FPR2 [7]): 6700 nM; inhibition of Ca2+ flux induced by WKYMVm (FPR2 [8]; FPR2 agonist WKYMVm): inhibited; activation of Ca2+ flux (FPR2 [8]; FPR2 transfected cells): did not activate Ca^2+ flux; inhibition of chemotaxis induced by WKYMVm (FPR2 [9]): inhibited; arachidonic acid-induced ear edema (ear edema): inhibited arachidonic acid-induced ear edema
–	–	CCCCOc1ccc(C(=O)NN2C(=O)c3ccccc3NC2c2ccc(OC)cc2)cc1 (stereo not drawn) [Quin C1, reference compound]	–	–	–	statistically significant reduction in ROS production	–	IC50 (FPR2 [10]): 40 nM
